A short description of series [1]: Selectivity index, ratio of LC50 for Swiss Webster mouse cardiac cells by light microscopic analysis to EC50 for bloodstream trypomastigote stage of Trypanosoma cruzi Y measured after 24 hrs. The format is toxicity. The note with it: read-out: Selectivity Index. The gist of the method:
(§1)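 The ratio is cardiac-cell LC50 (24 h) over the 24 h EC50 against Y-strain bloodstream trypomastigotes. Trypomastigotes (5x10^6/mL) were exposed to 0-50 µM at 37°C in RPMI with 5% FBS. Surviving parasites were counted in a Neubauer chamber, and the EC50 is the concentration halving the parasite number.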

Series [2] can be described thus: Cytotoxicity against Swiss Webster mouse cardiac cells assessed as reduction in cell viability after 24 hrs by light microscopic analysis. The note with it: read-out: LC50. The format is cell-based, Cardiac Muscle Cell. The procedure, abridged: (§2)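 Primary cardiac cells from Swiss Webster mouse embryos, cultured at 37°C in DMEM with 5% FBS, CaCl2, glutamine and chick embryo extract. Uninfected cultures were exposed to increasing concentrations for 24 h. Viability was read with PrestoBlue (5 h incubation, absorbance at 570 nm) and checked by light microscopy for morphology.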

Series [3] relates to Trypanosoma cruzi. The series is described as follows: Antitrypanosomal activity against bloodstream trypomastigote stage of Trypanosoma cruzi Y infected in Swiss Webster mouse assessed as reduction in parasitemia at 100 mg/kg, po administered daily on day 5 to 9 post infection relative to control. The format is functional. Also on record: scale not given: the % may be the effect or the level left. The gist of the method: (§3)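 Male Swiss Webster mice (18–20 g) infected i.p. with 10^4 Y strain bloodstream trypomastigotes. Treatment given days 5–9 post infection: test compound i.p. 5–20 mg/kg/day (0.1 mL, DMSO then 20% Trappsol) or Bz 100 mg/kg/day p.o. (3% Tween 80 in water). Controls infected, vehicle only. Parasitemia counted by Pizzi-Brener in 5 µL tail blood; mortality checked daily to 30 days post treatment.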

Series [4] can be described thus: Selectivity index, ratio of LC50 for mouse L929 cells by Alamarblue assay to EC50 for Trypanosoma cruzi Tulahuen trypomastigote forms. The series is classed as toxicity. Conditions: read-out: Selectivity Index. (In general: Resazurin is reduced to fluorescent resorufin, in cell work by metabolically active cells.)
Series [5] is described as follows: Selectivity index, ratio of LC50 for mouse L929 cells by light microscopic analysis to EC50 for Trypanosoma cruzi Tulahuen trypomastigote forms. The format is toxicity. The note with it: read-out: Selectivity Index.
Series [6] deals with Trypanosoma cruzi. Kind of series: Antitrypanosomal activity against bloodstream trypomastigote stage of Trypanosoma cruzi Y infected in Swiss Webster mouse assessed as reduction in parasitemia at 100 mg/kg, po administered daily measured at day 8 post infection. The series is classed as functional, organism-based.
Series [7] can be described thus: Cytotoxicity against mouse L929 cells assessed as reduction in cell viability after 96 hrs by light microscopic analysis. The series is classed as cell-based. The note with it: read-out: LC50. The gist of the method: (§4)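 L929 fibroblasts (4x10^3 cells/well) in RPMI 1640 with 10% FBS, incubated at 37°C with increasing concentrations for 96 h. Viability was read with AlamarBlue (6 h incubation, absorbance at 600 nm) and confirmed by light microscopy.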

The nature of series [8]: Cytotoxicity against mouse L929 cells assessed as reduction in cell viability after 96 hrs by Alamarblue assay. The series is classed as cell-based. The note with it: read-out: LC50. The gist of the method:
as §4

In series [9] the test system is Trypanosoma cruzi. The series is described as follows: Antitrypanosomal activity against bloodstream trypomastigote stage of Trypanosoma cruzi Y infected in Swiss Webster mouse assessed as mouse survival at 100 mg/kg, po administered daily on day 5 to 9 measured daily until 30 days post dose relative to control. The series is classed as functional. The gist of the method: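 Male Swiss Webster mice (18-20 g) were infected i.p. with 10^4 Y-strain bloodstream trypomastigotes. Benznidazole was given in sterile water with 3% Tween 80, 0.1 mL p.o. daily from 5 to 9 dpi. Mice were checked daily for mortality until 30 days post treatment, and the result was expressed as percentage cumulative mortality.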

The test system of series [10] is Trypanosoma cruzi. Kind of series: Antitrypanosomal activity against Trypanosoma cruzi Tulahuen trypomastigote forms infected in mouse L929 cells assessed as reduction in infection level at 10 to 12 uM after 96 hrs by beta-galactosidase reporter gene assay relative to control. The format is functional. Also on record: scale not given: the % may be the effect or the level left. The gist of the method: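 L929 cells infected 2 h with tissue culture-derived β-galactosidase-expressing Tulahuen trypomastigotes at 10:1 parasite/host cell ratio, rinsed, and held 48 h at 37℃. Single fixed concentration (10-12 µM) then applied, 96 h. Absorbance read at 570 nm; growth inhibition expressed relative to untreated cells. DMSO not above 0.6 %.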
(In general: Reporter assays use an easily measured gene product as a stand-in for the process of interest.)

Series [11] deals with Trypanosoma cruzi. Kind of series: Antitrypanosomal activity against bloodstream trypomastigote stage of Trypanosoma cruzi Y measured after 2 hrs by light microscopic analysis. The series is classed as functional, organism-based. The gist of the method: (§5)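 Y strain bloodstream trypomastigotes from heart puncture of infected mice, at 5x10⁶/mL in RPMI 1640 with 5% FBS. Incubated at 37℃ with 0–50 µM for 2 or 24 h. […] Mean ± SD.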

A short description of series [12]: Cytotoxicity against Swiss Webster mouse cardiac cells assessed as reduction in cell viability after 24 hrs by prestoblue assay. The format is cell-based, Cardiac Muscle Cell. Conditions: read-out: LC50. The procedure, abridged:
as §2

Series [13] has as its system Trypanosoma cruzi. Kind of series: Antitrypanosomal activity against bloodstream trypomastigote stage of Trypanosoma cruzi Y measured after 24 hrs by light microscopic analysis. The series is classed as functional, organism-based. The procedure, abridged: as §5
Series [14] relates to Trypanosoma cruzi. The series is described as follows: Antitrypanosomal activity against Trypanosoma cruzi Tulahuen trypomastigote forms infected in mouse L929 cells assessed as reduction in parasite load after 96 hrs by beta-galactosidase reporter gene assay. The format is functional, organism-based. Conditions: L929, 96 h. The procedure, abridged:
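L929 cells infected 2 h with tissue culture-derived Tulahuen β-galactosidase trypomastigotes (10:1 parasite/host cell), rinsed with saline, and left 48 h at 37℃. Increasing non-toxic concentrations applied for 96 h. Absorbance read at 570 nm, % growth inhibition versus untreated cells, EC50 derived; mean ± SD. DMSO not above 0.6 %.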

A short description of series [15]: Selectivity index, ratio of LC50 for Swiss Webster mouse cardiac cells by prestoblue assay to EC50 for bloodstream trypomastigote stage of Trypanosoma cruzi Y measured after 24 hrs. The format is toxicity. Conditions: read-out: Selectivity Index. The procedure, abridged: as §1
For series [16], the target named is Sterol 14-alpha demethylase (Trypanosoma cruzi (strain CL Brener)) (UniProt Q7Z1V1). The series is described as follows: Inhibition of recombinant Trypanosoma cruzi Tulahuen CYP51 expressed in Escherichia coli JM109 cell membranes assessed as residual activity at 0.033 uM by fluorescence based analysis (reference value: 95%).
Sterol 14-alpha demethylase (Trypanosoma cruzi (strain CL Brener)), sequence (Q7Z1V1 whole entry, looked up): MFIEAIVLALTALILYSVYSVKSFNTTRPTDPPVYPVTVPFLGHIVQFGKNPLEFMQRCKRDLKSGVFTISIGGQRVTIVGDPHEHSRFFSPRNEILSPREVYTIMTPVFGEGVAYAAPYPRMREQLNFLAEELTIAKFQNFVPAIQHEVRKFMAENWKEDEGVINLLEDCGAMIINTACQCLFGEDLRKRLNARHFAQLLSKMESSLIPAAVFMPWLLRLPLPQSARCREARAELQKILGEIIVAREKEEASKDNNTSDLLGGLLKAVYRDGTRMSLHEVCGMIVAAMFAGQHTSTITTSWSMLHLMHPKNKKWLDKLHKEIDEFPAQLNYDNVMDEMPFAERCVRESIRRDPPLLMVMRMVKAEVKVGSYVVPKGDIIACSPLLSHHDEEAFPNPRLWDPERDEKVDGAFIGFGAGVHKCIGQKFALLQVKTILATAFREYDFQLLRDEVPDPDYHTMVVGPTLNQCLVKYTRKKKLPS
Series [17] has as its system Trypanosoma cruzi. Kind of series: Antitrypanosomal activity against bloodstream trypomastigote stage of Trypanosoma cruzi Y infected in Swiss Webster mouse assessed as increase in mouse survival at 5 to 20 mg/kg, ip administered daily on day 5 to 9 measured daily until 30 days post dose relative to control. The series is classed as functional, organism-based. The gist of the method: as §3

Series [18] relates to Trypanosoma cruzi. The series is described as follows: Antitrypanosomal activity against bloodstream trypomastigote stage of Trypanosoma cruzi Y infected in Swiss Webster mouse assessed as reduction in parasitemia at 10 mg/kg, ip administered daily on day 5 to 9 post infection relative to control. The series is classed as functional. Also on record: scale not given: the % may be the effect or the level left. The gist of the method: as §3

Series [19] can be described thus: Acute toxicity in ip dosed Swiss Webster mouse measured 48 hrs post dose. The note with it: in vivo. The series is classed as organism-based. The gist of the method:
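Female Swiss Webster mice (20 to 23 g) injected intraperitoneally with increasing doses up to 200 mg/kg, n = 2 mice per assay, two assays. Animals inspected for toxic and subtoxic signs under OECD guidelines; NOAEL determined 48 h after injection. Vehicle: DMSO then Trappsol, in vivo vehicle not above 20 %.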

In series [20] the target is Sterol 14-alpha demethylase (Trypanosoma cruzi (strain CL Brener)) (UniProt Q7Z1V1). Kind of series: Potency index, ratio of fluconazole IC50 to compound IC50 for recombinant Trypanosoma cruzi Tulahuen CYP51.
Series [21] relates to Trypanosoma cruzi. The series is described as follows: Antitrypanosomal activity against bloodstream trypomastigote stage of Trypanosoma cruzi Y infected in Swiss Webster mouse assessed as reduction in parasitemia at 20 mg/kg, ip administered daily on day 5 to 9 post infection relative to control. The series is classed as functional. Also on record: scale not given: the % may be the effect or the level left. The procedure, abridged: as §3

Series [22] has as its target Sterol 14-alpha demethylase (Trypanosoma cruzi (strain CL Brener)) (UniProt Q7Z1V1). Kind of series: Inhibition of recombinant Trypanosoma cruzi Tulahuen CYP51 expressed in Escherichia coli JM109 cell membranes assessed as residual activity at 1 uM by fluorescence based analysis (reference value: 95%).
For series [23], the system named is Trypanosoma cruzi. Kind of series: Trypanocidal activity against Trypanosoma cruzi Sylvio X10/7 intracellular amastigotes forms assessed as inhibition of maximum parasite growth measured every 24 hrs for 96 hrs by time-kill assay relative to control. The format is functional.
Series [24] concerns the target Sterol 14-alpha demethylase (Trypanosoma cruzi (strain CL Brener)) (UniProt Q7Z1V1). The series is described as follows: Inhibition of recombinant Trypanosoma cruzi Tulahuen CYP51 expressed in Escherichia coli JM109 cell membranes assessed as residual activity at 10 uM by fluorescence based analysis (reference value: 95%).
Series [25] shares this target. Kind of series: Inhibition of recombinant Trypanosoma cruzi Tulahuen CYP51 expressed in Escherichia coli JM109 cell membranes assessed as residual activity at 0.01 uM by fluorescence based analysis (reference value: 95%).
Series [26] shares this target. Kind of series: Inhibition of recombinant Trypanosoma cruzi Tulahuen CYP51 expressed in Escherichia coli JM109 cell membranes assessed as residual activity at 0.1 uM by fluorescence based analysis (reference value: 95%).
The test system of series [27] is Trypanosoma cruzi. Kind of series: Trypanocidal activity against Trypanosoma cruzi Sylvio X10/7 intracellular amastigotes forms measured every 24 hrs for 96 hrs by time-kill assay. The series is classed as functional.
In series [28] the target is Sterol 14-alpha demethylase (Trypanosoma cruzi (strain CL Brener)) (UniProt Q7Z1V1). Kind of series: Inhibition of recombinant Trypanosoma cruzi Tulahuen CYP51 expressed in Escherichia coli JM109 cell membranes assessed as residual activity at 3.3 uM by fluorescence based analysis (reference value: 95%).
Series [29] shares this target. Kind of series: Inhibition of recombinant Trypanosoma cruzi Tulahuen CYP51 expressed in Escherichia coli JM109 cell membranes assessed as residual activity at 0.33 uM by fluorescence based analysis (reference value: 95%).
Series [30] has as its system Trypanosoma cruzi. The series is described as follows: Antitrypanosomal activity against Trypanosoma cruzi Sylvio X10/7 intracellular amastigotes forms assessed as reduction in number of amastigotes per host cell measured every 24 hrs for 96 hrs by time-kill assay. The series is classed as functional, organism-based.
The subject of series [31] is Trypanosoma cruzi. Kind of series: Antitrypanosomal activity against bloodstream trypomastigote stage of Trypanosoma cruzi Y infected in Swiss Webster mouse assessed as reduction in parasitemia at 5 mg/kg, ip administered daily on day 5 to 9 post infection relative to control. The series is classed as functional. Details: scale not given: the % may be the effect or the level left. The procedure, abridged:
as §3

Series [32] addresses Sterol 14-alpha demethylase (Trypanosoma cruzi (strain CL Brener), UniProt Q7Z1V1). The series is described as follows: Inhibition of recombinant Trypanosoma cruzi Tulahuen CYP51 expressed in Escherichia coli JM109 cell membranes assessed as […] by fluorescence based analysis.

Converted amounts (≈) assume the structure as drawn. The source made the active and inactive calls. No cut-off for these calls is given here. Some results are limits rather than exact numbers.

Sterol 14-alpha demethylase, sequence (Q7Z1V1 whole entry): as the sequence (Q7Z1V1 whole entry, looked up) above

One may read the EC50 as the concentration giving half of the maximal effect. Consider `O=C(Cn1ccnc1[N+](=O)[O-])NCc1ccccc1` [BENZNIDAZOLE], for which the selectivity ratio at 24 h in series [1] and in series [15] was above 12 throughout. The CC50 at 24 h in [2] and in series [12] was above 200 µM in each case. Moreover, the Activity in the series with Trypanosoma cruzi [3] stood at 100%; with Trypanosoma cruzi [10] it was 89.3%. In addition, the selectivity ratio in [4] and in series [5] was above 53 each time. In addition, the result with Trypanosoma cruzi [6] was Active. For the same compound, the CC50 at 96 h in series [7] and in series [8] was above 200 µM throughout. Besides, the survival at 100 mg/kg with Trypanosoma cruzi [9] stood at 100%. In addition, the EC50 in the series with Trypanosoma cruzi [11] lay in the range of 10 to 50 µM; with Trypanosoma cruzi [13], 6.02 to 16.9 µM; in the series on Trypanosoma cruzi [14], 2.63 to 3.79 µM.

Usually NOAEL stands for the highest dose or exposure tested at which no adverse effect was seen. Broadly, the MIC is the lowest concentration found to suppress growth. In general, IC50 refers to the concentration needed to halve the response being measured. Turning to `Cc1n[nH]c2c1[C@@H](c1ccc(OCc3ccccc3Cl)cc1)S[C@@H](C)C(=O)N2`, the Activity turned out to be 75.8% in series [16]; 38% with Trypanosoma cruzi [18]; 43% in the series with Trypanosoma cruzi [21]; 5.4% in series [22]; 0% in [24]; 89.9% in [25]. Besides, the Activity was found to be 49.5% in series [26], 1.2% in series [28], 0% in series [29] and 30% in the series on Trypanosoma cruzi [31]. Besides, the outcome in the series with Trypanosoma cruzi [17] was inactive. In addition, in [19], the no-observed-adverse-effect level (NOAEL) at 48 h is above 50 mg/kg. Besides, in series [20], the Ratio IC50 was found to be 8. Further, in the series on Trypanosoma cruzi [23], the Imax was found to be 94%. In addition, the minimum inhibitory concentration (MIC) with Trypanosoma cruzi [27] was determined as 17 µM (≈ 7.04 µg/mL). Besides, the EC50 with Trypanosoma cruzi [30] was 0.4 µM; with Trypanosoma cruzi [11] it was above 10 µM; in the series with Trypanosoma cruzi [13] it was 4 µM; in the series with Trypanosoma cruzi [14], 3.86 µM. For the same compound, the IC50 in series [32] was 0.1 µM.

Source of the values: ChEMBL document CHEMBL4196064, “Identification of Pyrazolo[3,4-e][1,4]thiazepin based CYP51 inhibitors as potential Chagas disease therapeutic alternative: In vitro and in vivo evaluation, binding mode prediction and SAR exploration” (Eur J Med Chem, 2018).
